Reference: PMC10530161 (Bioorganic & medicinal chemistry, 2023)
“Also recorded” adds a separate entry of the source.

How the values were obtained:
[1] = Human liver microsomal intrinsic clearance; format: in vitro ADME; settings: for CLint scaled: human, liver microsomes, Intrinsinc Clearance hCLINT
How it was run: (§1)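 Intrinsic clearance was measured in human or mouse liver microsomes, depending on the line. Predicted hepatic clearance was then calculated from each species' intrinsic clearance using the well-stirred organ clearance model, with binding terms excluded. The work was done externally as in vitro DMPK studies.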

[2] = Mouse liver microsomal intrinsic clearance; format: in vitro ADME; settings: for CLint scaled: mouse, liver microsomes, Intrinsinc Clearance mCLINT
How it was run: as §1

[3] = system: SW620 colorectal cancer cells which overexpress claudin-1; assay: Cell survival assay in SW620 cells, single concentration 25 μM; format: cell-based; settings: for activity in SW620 cell survival assay: SW620 cells, initial SAR survey at 25 μM; for inhibition at 25 µM: Homo sapiens, SW-620, read-out: % inhibition at 25 uM
IEC-6 cells = assay: General cytotoxicity, dose response in normal IEC-6 cells; format: cell-based; settings: control for general cytotoxicity
CYP3A4 = CYP3A4 (Homo sapiens, UniProt P08684); assay: CYP inhibition, CYP3A4; format: in vitro ADME
Sequence of CYP3A4 (P08684 whole entry): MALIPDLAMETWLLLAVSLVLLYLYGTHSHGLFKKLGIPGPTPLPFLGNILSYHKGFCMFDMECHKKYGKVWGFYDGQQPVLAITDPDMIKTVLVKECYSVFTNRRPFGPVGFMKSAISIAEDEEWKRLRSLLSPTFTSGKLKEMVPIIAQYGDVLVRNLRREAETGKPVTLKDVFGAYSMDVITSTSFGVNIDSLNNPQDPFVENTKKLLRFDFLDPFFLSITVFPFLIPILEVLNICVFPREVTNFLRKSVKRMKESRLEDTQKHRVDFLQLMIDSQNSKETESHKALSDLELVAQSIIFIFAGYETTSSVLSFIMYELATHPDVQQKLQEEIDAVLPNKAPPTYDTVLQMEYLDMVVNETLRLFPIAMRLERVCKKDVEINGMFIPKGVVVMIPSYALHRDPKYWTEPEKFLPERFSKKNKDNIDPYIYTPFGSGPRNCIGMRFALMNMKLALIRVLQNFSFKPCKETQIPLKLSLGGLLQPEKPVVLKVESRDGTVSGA

CYP2D6 = CYP2D6 (Homo sapiens, UniProt P10635); assay: CYP inhibition, CYP2D6; format: in vitro ADME
Sequence of CYP2D6 (P10635 whole entry): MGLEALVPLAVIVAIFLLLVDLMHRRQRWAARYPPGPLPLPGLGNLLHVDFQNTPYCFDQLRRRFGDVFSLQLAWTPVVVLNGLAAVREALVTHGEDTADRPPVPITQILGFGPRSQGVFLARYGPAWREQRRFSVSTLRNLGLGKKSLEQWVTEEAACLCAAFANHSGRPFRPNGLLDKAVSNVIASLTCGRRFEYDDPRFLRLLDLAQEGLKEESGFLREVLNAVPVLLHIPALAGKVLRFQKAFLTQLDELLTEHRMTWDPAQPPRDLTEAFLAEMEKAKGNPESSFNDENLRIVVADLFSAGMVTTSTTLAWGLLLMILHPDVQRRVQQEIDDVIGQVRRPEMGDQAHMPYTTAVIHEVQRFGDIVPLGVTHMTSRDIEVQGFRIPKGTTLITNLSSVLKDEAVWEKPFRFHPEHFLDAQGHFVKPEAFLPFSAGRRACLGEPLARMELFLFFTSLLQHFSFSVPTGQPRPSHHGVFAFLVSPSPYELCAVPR

CYP2C19 = CYP2C19 (Homo sapiens, UniProt P33261); assay: CYP inhibition, CYP2C19; format: in vitro ADME
Sequence of CYP2C19 (P33261 whole entry): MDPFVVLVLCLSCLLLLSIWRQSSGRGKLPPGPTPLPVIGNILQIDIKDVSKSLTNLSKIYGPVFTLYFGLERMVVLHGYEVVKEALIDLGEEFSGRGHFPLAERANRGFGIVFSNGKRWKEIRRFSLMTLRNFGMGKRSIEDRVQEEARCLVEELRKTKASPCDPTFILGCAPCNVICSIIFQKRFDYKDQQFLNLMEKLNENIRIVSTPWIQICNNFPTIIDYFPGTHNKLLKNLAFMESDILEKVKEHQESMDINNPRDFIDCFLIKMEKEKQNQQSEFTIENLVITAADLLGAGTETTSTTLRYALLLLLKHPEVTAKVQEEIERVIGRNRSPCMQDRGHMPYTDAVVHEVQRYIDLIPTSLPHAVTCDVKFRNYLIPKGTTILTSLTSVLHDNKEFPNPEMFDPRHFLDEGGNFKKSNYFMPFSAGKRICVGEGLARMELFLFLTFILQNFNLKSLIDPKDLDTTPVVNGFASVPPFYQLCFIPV

SW620 cells = assay: Dose response assay in SW620 cells; format: cell-based; settings: starting at 12.5 μM
colorectal cancer = settings: in vivo mouse model; cited from earlier work

CLint scaled [1] [mL/min/kg] | CLint scaled [2] [mL/min/kg] | SMILES | inhibition at 25 µM [3] [%] | further results
27.8 | 42.7 | COc1cc2ccccc2cc1C(=O)NC(=S)Nc1ccc(-c2nc3ccccc3[nH]2)cc1 [compound 10] | – | stability in human liver microsomes [1]: moderate stability; stability in mouse liver microsomes [2]: moderate stability
< 20 | < 20 | COc1cc2ccccc2cc1C(=O)NC(=S)Nc1ccc(-c2nc3ccccc3o2)cc1 [compound 11] | – | activity in SW620 cell survival assay [3]: not active; stability in human liver microsomes [1]: stable; stability in mouse liver microsomes [2]: stable
– | – | COc1cc2ccccc2cc1C(=O)NC(=S)Nc1ccc(-c2nc3ccccc3o2)cn1 [compound 12] | – | activity in SW620 cell survival assay [3]: not active
– | – | COc1cc2ccccc2cc1C(=O)NC(=S)Nc1ccc(-c2nc3ccccc3s2)cc1 [compound 13] | – | activity in SW620 cell survival assay [3]: not active
– | – | COc1cc2ccccc2cc1C(=O)NC(=S)Nc1ccc(-c2nc3ccccc3s2)cn1 [compound 14] | – | activity in SW620 cell survival assay [3]: not active
125 | 57.8 | COc1cc2ccccc2cc1C(=O)NC(=S)Nc1ccc(-c2ncc[nH]2)cc1 [compound 15] | – | concentration at which cytotoxicity was shown (IEC-6 cells): 12.5 µM; stability in human liver microsomes [1]: instability; stability in mouse liver microsomes [2]: moderately stable; inhibition at 10 µM (CYP3A4): < 50%; inhibition at 10 µM (CYP2D6): < 50%; inhibition at 10 µM (CYP2C19): < 50%
202 | 37.7 | COc1cc2ccccc2cc1C(=O)NC(=S)Nc1ccc(-c2nccs2)cc1 [compound 16] | – | stability in human liver microsomes [1]: instability; stability in mouse liver microsomes [2]: moderately stable
< 20 | 38.2 | COc1cc2ccccc2cc1C(=O)NC(=S)Nc1ccc(-c2nnco2)cc1 [compound 18] | – | stability in human liver microsomes [1]: regained the stability; stability in mouse liver microsomes [2]: moderate stability; inhibition at 10 µM (CYP3A4): < 50%; inhibition at 10 µM (CYP2D6): < 50%; inhibition at 10 µM (CYP2C19): < 50%
< 20 | 46.2 | COc1cc2ccccc2cc1C(=O)NC(=S)Nc1ccc(-c2ncon2)cc1 [compound 19] | 18.4 | activity in SW620 cell survival assay [3]: inactive; stability in human liver microsomes [1]: regained the stability; stability in mouse liver microsomes [2]: moderate stability
– | – | COc1cc2ccccc2cc1C(=O)Nc1ccc(-c2nc3ccccc3s2)cc1 [compound 20] | 42.3 | –
– | – | COc1cc2ccccc2cc1C(=O)NC(=S)Nc1ccc(-c2cscn2)cc1 [compound 21] | 29 | –
– | – | COc1cc2ccccc2cc1C(=O)Nc1ncc(C(F)(F)F)s1 [compound 22] | 17.6 | –
67.8 | 236 | COc1cc2ccccc2cc1C(=O)NC(=O)Nc1ccc(-c2nc3ccccc3[nH]2)cc1 [compound 23] | 90.8 | –
– | – | COc1cc2ccccc2cc1C(=O)NC(=O)Nc1ccc(-c2nc3ccccc3o2)cc1 [compound 24] | 0 | –
– | – | COc1cc2ccccc2cc1C(=O)NC(=O)Nc1ccc(-c2nc3ccccc3s2)cc1 [compound 25] | 0 | –
– | – | COc1cc2ccccc2cc1C(=O)NC(=O)Nc1ccc(-c2nnco2)cc1 [compound 26] | 23.8 | –
92.8 | 43.5 | COc1cc2ccccc2cc1C(=O)NC(=O)Nc1ccc(-c2cscn2)cc1 [compound 27] | 42.6 | –
32.4 | 53.4 | O=C(NC(=S)Nc1ccc(-c2nc3ccccc3o2)cc1)c1ccc2ccccc2c1 [compound 28] | 76.4 | activity in SW620 cell survival assay [3]: active; % cell survival (SW620 cells): < 50%; stability in human liver microsomes [1]: moderate stability; stability in mouse liver microsomes [2]: moderate stability; activity in in vivo model of colorectal cancer (colorectal cancer): active; also recorded: antitumor and chemosensitizer activities
86.3 | 365 | O=C(NC(=O)c1ccc2ccccc2c1)Nc1ccc(-c2nc3ccccc3[nH]2)cc1 [compound 29] | 12.7 | –
– | – | CCOc1cc2ccccc2cc1C(=O)NC(=S)Nc1ccc(-c2nc3ccccc3o2)cc1 [compound 30] | 0 | –
– | – | CCOc1cc2ccccc2cc1C(=O)NC(=S)Nc1ccc(-c2nc3ccccc3s2)cc1 [compound 31] | 13 | –
– | – | CC(C)Oc1cc2ccccc2cc1C(=O)NC(=S)Nc1ccc(-c2nc3ccccc3o2)cc1 [compound 32] | 17.2 | –
– | – | COc1cc2c(OC)cccc2cc1C(=O)NC(=S)Nc1ccc(-c2nc3ccccc3[nH]2)cc1 [compound 33] | 37.6 | –
– | – | COc1cc2c(OC)cccc2cc1C(=O)NC(=S)Nc1ccc(-c2nc3ccccc3s2)cc1 [compound 34] | 15.8 | –
– | – | O=C(NC(=S)Nc1ccc(-c2nc3ccccc3[nH]2)cc1)c1ccc2cccnc2c1 [compound 35] | 0 | –
– | – | O=C(NC(=S)Nc1ccc(-c2nc3ccccc3o2)cc1)c1ccc2cccnc2c1 [compound 36] | 0 | –
– | – | O=C(NC(=S)Nc1ccc(-c2ncco2)cc1)c1ccc2cccnc2c1 [compound 37] | 1.4 | –
< 20 | 139 | O=C1c2ccccc2CCN1C(=S)Nc1ccc(-c2nc3ccccc3o2)cc1 [compound 38] | – | –
– | – | O=C1c2ccccc2CCN1C(=S)Nc1ccc(-c2ncco2)cc1 [compound 39] | 0.9 | –
– | – | COc1ccccc1NC(=O)Nc1ccc(-c2nc3ccccc3[nH]2)cc1 [compound 40] | 23.8 | –
